Test results as given in ChEMBL document CHEMBL5500387, “Design, synthesis of combretastatin A-4 piperazine derivatives as potential antitumor agents by inhibiting tubulin polymerization and inducing autophagy in HCT116 cells” (Eur J Med Chem, 2024).
pIC50: −log10 of the molar value.

Columns and labels:
HCT-116 [1] = assay: Induction of cell cycle arrest in human HCT-116 cells assessed as accumulation of cells at G0/G1 phase at 0.2 uM measured after 24 hrs by PI/RNase staining based flow cytometry analysis (reference value: 32.88%); format: functional
A549 [2] = assay: Induction of cell cycle arrest in human A549 cells assessed as accumulation of cells at G2/M phase at 0.3 uM measured after 24 hrs by PI/RNase staining based analysis (reference value: 10.22%); format: functional
A549 [3] = assay: Induction of apoptosis in human A549 cells assessed as live cells at 0.3 uM measured after 24 hrs by Annexin V-APC/PI staining based flow cytometry analysis (reference value: 96.91%); format: functional
HCT-116 [4] = assay: Induction of autophagy in human HCT-116 cells assessed as increase in LC3-II protein expression measured after 24 hrs by Western blot analysis; format: functional, cell-based; details: dose 0.1-0.3 µM
Summary of the method: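 HCT116 cells exposed for 24 h to 0.1, 0.2 or 0.3 μM. Lysed on ice and protein measured by BCA. […] Milk-blocked, probed with anti-LC3A/B or anti-phospho-SQSTM1/p62 (1:1000) plus β-actin, then HRP anti-rabbit and chemiluminescence. Bands normalised to control set to 1. Three independent experiments.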

[5] = Toxicity in female BALB/c nude mouse xenografted with human HCT-116 cells assessed as adverse effects at 20 to 40 mg/kg, ip administered every 2 days for 20 days; format: organism-based; details: in vivo, 480 h, dose 20-40 mg/kg, time 20 day
Summary of the method: (§1)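 Female BALB/c nude mice, 5 weeks old, bearing subcutaneous HCT116 xenografts (started at 100 mm³), randomised into groups of ten. Saline-injected ip controls. Body weight monitored throughout the 20-day intraperitoneal treatment.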

[6] = Toxicity in female BALB/c nude mouse xenografted with human HCT-116 cells assessed as reduction in body weight at 20 to 40 mg/kg, ip administered every 2 days for 20 days; format: organism-based; details: in vivo, 480 h, dose 20-40 mg/kg, time 20 day; summary of the method: as §1
SK-MES-1 = assay: Cytotoxicity against human SK-MES-1 cells assessed as inhibition of cell proliferation measured after 72 hrs by CCK-8 assay; format: functional, cell-based; details: SK-MES-1, 72 h
Summary of the method: (§2)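 Cells seeded at 2×10^3 per well and grown overnight in 10% FBS medium: HCT116 in McCoy's 5A, A549 and AGS in F-12K, SK-MES-1 in DMEM. Compounds added at varied concentrations with 0.1% DMSO control, 72 h at 37 °C. 10% CCK-8 for 2 h, then A450 read. Survival = (As−Ab)/(Ac−Ab)×100%. IC50 from curve fitting.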

HCT-116 [7] = assay: Antitumor activity against human HCT-116 cells xenografted in female BALB/c nude mouse assessed as tumor growth inhibition at 40 mg/kg, ip administered every 2 days for 20 days by vernier caliper relative to control; format: functional; details: HCT-116, 480 h, time 20 day, read-out: TGI
Summary of the method: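 HCT116 cells (5×10^7/0.2 mL/mouse) injected subcutaneously beside the right forelimb of 5-week-old female BALB/c nude mice. At 100 mm³ tumour volume, mice randomised by weight and tumour size into four groups of ten. Saline vehicle control ip. Dosing for 20 days, then euthanasia and tumour weighing. Caliper diameters used; volume = W²×L/2.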

A549 [8] = assay: Induction of apoptosis in human A549 cells assessed as dead cells at 0.3 uM measured after 24 hrs by Annexin V-APC/PI staining based flow cytometry analysis (reference value: 0.50%); format: functional
HCT-116 [9] = assay: Induction of cell cycle arrest in human HCT-116 cells assessed as accumulation of cells at G0/G1 phase at 0.1 uM measured after 24 hrs by PI/RNase staining based flow cytometry analysis (reference value: 32.88%); format: functional
[10] = Selectivity index, ratio of IC50 for human NCM460 cells to IC50 for human HCT-116 cells; format: toxicity; details: NCM460 cells and HCT-116 cells, read-out: Ratio IC50
Summary of the method: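 The selectivity index is IC50 in NCM460 normal colonic epithelial cells (RPMI-1640, 10% FBS) divided by IC50 in HCT116. Both were measured by 72 h CCK-8 viability at 2×10^3 cells/well with A450 read-out.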

A549 [11] = assay: Induction of apoptosis in human A549 cells assessed as live cells at 0.1 uM measured after 24 hrs by Annexin V-APC/PI staining based flow cytometry analysis (reference value: 96.91%); format: functional
HCT-116 [12] = assay: Induction of cell cycle arrest in human HCT-116 cells assessed as accumulation of cells at S phase at 0.3 uM measured after 24 hrs by PI/RNase staining based flow cytometry analysis (reference value: 38.29%); format: functional
A549 [13] = assay: Induction of cell cycle arrest in human A549 cells assessed as accumulation of cells at G0/G1 phase at 0.3 uM measured after 24 hrs by PI/RNase staining based analysis (reference value: 41.91%); format: functional
HCT-116 [14] = assay: Induction of cell cycle arrest in human HCT-116 cells assessed as accumulation of cells at G2/M phase at 0.1 uM measured after 24 hrs by PI/RNase staining based flow cytometry analysis (reference value: 28.83%); format: functional
A549 [15] = assay: Induction of apoptosis in human A549 cells assessed as early apoptotic cells at 0.1 uM measured after 24 hrs by Annexin V-APC/PI staining based flow cytometry analysis (reference value: 1.73%); format: functional
[16] = Octanol-water partition coefficient, log P of the compound at pH 7.4 at 4 mg measured after 24 hrs by liquid chromatography; format: physicochemical
Summary of the method: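 4 mg of compound was dissolved in 1 mL water-saturated n-octanol and held 24 h at room temperature, then centrifuged. The supernatant was mixed with an equal volume of octanol-saturated water, stood 24 h, centrifuged and the phases separated. Phase concentrations were measured by LC standard curves. log P = log(C_octanol/C_water). At least three independent runs.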

A549 [17] = assay: Cytotoxicity against human A549 cells assessed as inhibition of cell proliferation measured after 72 hrs by CCK-8 assay; format: functional, cell-based; details: A549, 72 h; summary of the method: as §2
HCT-116 [18] = assay: Induction of cell cycle arrest at G2/M phase in human HCT-116 cells assessed as reduction in Cdc-2 protein expression measured after 48 hrs by Western blot analysis; format: functional, cell-based; details: dose 0.1-0.3 µM
Summary of the method: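 HCT116 cells given 0.1, 0.2 or 0.3 μM for 48 h, with 0.1% DMSO control. Lysates run on SDS-PAGE and blotted to PVDF. Probed with anti-Cdc2 and anti-Cyclin B1 (1:1000), β-actin as loading control, HRP secondary, and chemiluminescence. Band quantities expressed relative to control set to 1. Three independent experiments.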

A549 [19] = assay: Induction of cell cycle arrest in human A549 cells assessed as accumulation of cells at G2/M phase at 0.1 uM measured after 24 hrs by PI/RNase staining based analysis (reference value: 10.22%); format: functional
A549 [20] = assay: Induction of apoptosis in human A549 cells assessed as early apoptotic cells at 0.2 uM measured after 24 hrs by Annexin V-APC/PI staining based flow cytometry analysis (reference value: 1.73%); format: functional

**Q.** For `COc1ccc(/C=C(/C(=O)N2CCN(c3ccc(C)cc3)CC2)c2cc(OC)c(OC)c(OC)c2)cc1O`, which Activity (HCT-116 [1]) is on record?
**A.** Its Activity is 34.17%.

**Q.** And the Activity (A549 [2])?
**A.** Its Activity is 5.65%.

**Q.** And the Activity (A549 [3])?
**A.** The Activity was 68.79%.

**Q.** And the Activity (HCT-116 [4])?
**A.** The Activity was “Dose-Dependent Effect”.

**Q.** What about the Activity [5] of the same compound?
**A.** The Activity was “Non-Toxic”.

**Q.** And the Activity [6]?
**A.** Its Activity is “Non-Toxic”.

**Q.** And the pIC50 (SK-MES-1)?
**A.** The pIC50 was 6.37.

**Q.** And the inhibition in vivo at 40 mg/kg (HCT-116 [7])?
**A.** Its inhibition in vivo at 40 mg/kg is 12.7%.

**Q.** And the Activity (A549 [8])?
**A.** The Activity was 1.25%.

**Q.** And the Activity (HCT-116 [9])?
**A.** The Activity was 34.26%.

**Q.** What about the selectivity ratio [10] of the same compound?
**A.** Its selectivity ratio is 4.8.

**Q.** What about the Activity (A549 [11]) of the same compound?
**A.** Its Activity is 86.04%.

**Q.** What about the Activity (HCT-116 [12]) of the same compound?
**A.** Its Activity is 6.31%.

**Q.** And the Activity (A549 [13])?
**A.** The Activity was 87.18%.

**Q.** What about the Activity (HCT-116 [14]) of the same compound?
**A.** The Activity was 33.79%.

**Q.** And the Activity (A549 [15])?
**A.** The Activity was 10.34%.

**Q.** And the logD at 24 h [16]?
**A.** The logD at 24 h was -0.013.

**Q.** And the pIC50 (A549 [17])?
**A.** The pIC50 was 6.60.

**Q.** And the Activity (HCT-116 [18])?
**A.** The Activity was “Dose-Dependent Effect”.

**Q.** What about the Activity (A549 [19]) of the same compound?
**A.** The Activity was 5.75%.

**Q.** And the Activity (A549 [20])?
**A.** Its Activity is 17.43%.
